CYP2C19 activ = cytochrome P450 2C19 (human) activation; P33261; recombinant CYP2C19, luciferin-H EGE luminescence; hits give high values; 0 = fully inhibited enzyme, 1 = untreated enzyme; activation factor at 5 µM; 96,000 tested, under 10 active; AID 1025;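 active = activation factor of at least 2 at 5 µM in the primary screen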
Target sequence (P33261 whole entry, looked up): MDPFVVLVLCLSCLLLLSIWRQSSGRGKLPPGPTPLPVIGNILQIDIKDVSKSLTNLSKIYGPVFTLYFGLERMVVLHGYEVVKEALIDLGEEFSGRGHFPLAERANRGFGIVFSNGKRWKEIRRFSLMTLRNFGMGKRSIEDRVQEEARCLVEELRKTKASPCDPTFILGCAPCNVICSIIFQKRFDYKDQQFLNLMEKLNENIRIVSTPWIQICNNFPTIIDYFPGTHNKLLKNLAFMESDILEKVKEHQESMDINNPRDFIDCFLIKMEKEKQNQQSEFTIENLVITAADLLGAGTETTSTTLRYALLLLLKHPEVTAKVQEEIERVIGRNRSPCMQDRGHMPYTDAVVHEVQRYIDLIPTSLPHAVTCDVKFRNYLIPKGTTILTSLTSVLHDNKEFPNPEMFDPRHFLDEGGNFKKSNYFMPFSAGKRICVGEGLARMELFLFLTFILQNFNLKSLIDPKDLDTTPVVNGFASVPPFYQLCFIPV
CYP2C19 inh = inhibitors of human CYP2C19; P33261; inhibition, % at 5 µM; hit rate 21% among 96,000; CYP2C19 Supersomes, luciferin-H EGE luminescence, 30 min;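 active = CYP2C19 inhibition above a set limit at 5 µM in the primary screen, cut at about 50% in these data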
CYP2C9 activ = activators of human CYP2C9. recombinant CYP2C9, luciferin-H conversion, luminescence; hits give high values; factor 1 = untreated enzyme, 0 = blocked. activation factor at 5 µM. hit rate 1.4% among 96,000. AID 1024;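 active = activation factor of 2 or more for CYP2C9 at a 5 µM dose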
Rev-RRE block = inhibitors of HIV-1 Rev-RRE RNA interaction. Rev peptide-RRE RNA binding, FRET. inhibition, % at 8 µM. P05866. hit rate 0.79% among 97,000;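 active = inhibition above the screen-wide mean plus 3 SD, cut at about 35% in these data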
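Test system: Cy5-tagged RRE RNA duplex with fluorescein-tagged Rev peptide | Read-out: % inhibition of FRET ratio versus controls | Probe or stimulus: Labelled Rev peptide | Incubation: 5 min RNA-compound premix plus 15 min binding step, 25 °C | Technique: FRET fluorescence readout | Benchmarks: DMSO low control, neomycin B high control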
Cav32 inh = inhibitors of human Cav3.2 T-type calcium channel. O95180. Cav3.2-expressing cells, Fluo-4 calcium fluorescence FDSS; hits give low values. B-score at 10 µM. hit rate 4% among 100,000;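 active = single-dose well whose peak fluorescence ratio is a statistical outlier from its plate by either plate-standardised score or position-corrected B-score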
CYP2C9 inh = human CYP2C9 inhibition; hit rate 20% among 96,000; CYP2C9 Supersomes, luciferin-H conversion, luminescence; AID 777; inhibition, % at 5 µM; P11712;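 active = blocking of liver enzyme CYP2C9 beyond about 50% at 5 µM, limit read from the data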
A number is an active result; 0 = inactive; - = not tested or not shown. A selection: hits, their analogues and other compounds. The true share with any hit is near 27%.

SMILES	CYP2C19 activ	CYP2C19 inh	CYP2C9 activ	Rev-RRE block	Cav32 inh	CYP2C9 inh
O=C(Cn1nc(-c2ccccc2)nc1-c1ccccc1)OC1CCCCC1	-	-	-	0	0	-
CCCCOC(=O)c1ccc(NC(=O)c2ccoc2C)cc1	0	0	0	0	0	0
CCSC1=C(C#N)C(c2ccc3c(c2)OCO3)C2=C(CCCC2=O)N1 (configuration not stated)	0	84.6	0	0	0	66.8
CCC(C(=O)NCc1ccco1)N(C(=O)CNS(=O)(=O)c1ccccc1)c1ccc(OC)cc1 (configuration not stated)	0	0	0	0	0	0
Cn1c(/N=C/c2cccs2)nc2ccccc21	0	0	0	0	3	0
O=C1NC(Cc2c[nH]c3ccccc23)C(=O)N1CCOc1ccccc1 (configuration not stated)	0	82	0	0	0	57
COc1ccc(OC)c(NC(=O)CSc2ccccc2)c1	0	57	0	0	0	0
Cn1nnc(NC(=O)COc2ccc(C3CCCCC3)cc2)n1	0	0	0	0	0	53
c1cc2c3c(cccc3c1)C(N1CCN(C3=Nc4cccc5cccc3c45)CC1)=N2	-	-	-	40.0	-	-
COC(=O)C1CCN(C(=O)COc2cc3sc(C)nc3c3sccc23)CC1	0	0	0	0	0	0
CCOC(=O)C(NCc1ccccc1OC)(NC(C)=O)C(F)(F)F (configuration not stated)	0	0	0	0	0	0
Cc1nc2ccccn2c1-c1csc(NCc2ccco2)n1	0	72	0	0	0	59
COc1ccccc1-c1nnc(NC(=O)c2ccc(S(=O)(=O)N(C)Cc3ccccc3)cc2)o1	-	-	-	0	-5.8	-
Cc1cccc(NC(=O)CC2SC(=NC3CCCCC3)NC2=O)c1 (configuration not stated)	0	0	0	-	0	66
O=C(NCCc1ccccc1)C1CCCN1C(=O)Nc1ccc(F)cc1 (configuration not stated)	0	0	0	-	0	0
CCCCOC(=O)C(C)Nc1n[nH]c(=O)[nH]c1=O (configuration not stated)	0	0	0	0	-	0
Cc1cc(C)c(NN=c2c(=O)c3ccccc3c2=O)c(C)c1	0	0	0	0	-	0
O=C(NCCN1CCOCC1)C1CCC(CNS(=O)(=O)c2ccc(Cl)cc2)CC1 (configuration not stated)	0	0	0	0	0	0
CCC(=O)N1CCc2cc(OC)c(OC)cc2C1COc1ccc(C(=O)OC)cc1 (configuration not stated)	0	60	0	0	0	0
COCCNC(=O)c1sc2ncn(CC(=O)N3CCCCC3)c(=O)c2c1C	0	0	0	-	0	0
O=C(CN(C(=O)CNC(=O)c1ccco1)c1ccc2c(c1)OCO2)NC1CCCCC1	0	73.2	0	0	0	95.3
O=S(=O)(c1ccc2c(c1)OCCO2)N1CCC(n2cnc3cc(F)ccc32)CC1	0	78.4	0	0	0	0
CC(=O)Nc1ccc(NC(=O)C2CCN(c3c(Cc4ccccc4)c(C)nc4ncnn34)CC2)cc1	-	-	-	0	0	-
c1cncc(-c2nc(NCc3ccco3)c3ccccc3n2)c1	0	0	0	0	0	62
CN(C)C(=O)NC(Nc1ccc(Cl)cc1Cl)C(Cl)(Cl)Cl (configuration not stated)	0	87	0	0	0	65
SMILES	CYP2C19 activ	CYP2C19 inh	CYP2C9 activ	Rev-RRE block	Cav32 inh	CYP2C9 inh
CC1=C(C(=O)OC(C)C)C(c2ccc(Br)s2)NC(=O)N1 (configuration not stated)	0	82	0	0	0	0
COC1(OC)N=C(N)C2(C#N)C(c3cccc(Oc4ccccc4)c3)C12C#N (configuration not stated)	0	59.3	0	0	-4.97	55.6
CCn1cc(C(=O)OCc2ccccc2)c(=O)c2ccc(C)nc21	0	0	0	0	0	0
CCn1c2ccccc2c2cc(NC(=O)C(C)Oc3ccccc3)ccc21 (configuration not stated)	0	61	0	0	0	0
O=C1C(Nc2cccc(O)c2)=C(N2CCCCC2)C(=O)c2ccccc21	0	0	0	0	0	62
O=C(CCCn1c(=O)[nH]c2cc(Cl)ccc2c1=O)NCCC1=CCCCC1	0	0	0	0	0	0
Clc1ccccc1-c1nn2c(-c3ccccn3)nnc2s1	0	60	0	-	0	0
CC(C)N1CC2=C(OC(N)=C(C#N)C2c2cccnc2)/C(=C/c2cccnc2)C1 (configuration not stated)	0	0	0	-	0	0
COc1ccc(Oc2cn[nH]c2-c2ccc(O)cc2O)cc1	0	99.9	0	0	-5.95	98.8
COc1ccc(C(=O)COC(=O)CN2C(=O)NC(C)(C)C2=O)cc1OC	0	0	0	0	0	0

Screening data: PubChem BioAssay, several laboratories
